Columns and labels:
Settings in all cases: stereoisomer not certain
UniProt A2ATE5 = target: T1, UniProt A2ATE5
T1 sequence (whole entry): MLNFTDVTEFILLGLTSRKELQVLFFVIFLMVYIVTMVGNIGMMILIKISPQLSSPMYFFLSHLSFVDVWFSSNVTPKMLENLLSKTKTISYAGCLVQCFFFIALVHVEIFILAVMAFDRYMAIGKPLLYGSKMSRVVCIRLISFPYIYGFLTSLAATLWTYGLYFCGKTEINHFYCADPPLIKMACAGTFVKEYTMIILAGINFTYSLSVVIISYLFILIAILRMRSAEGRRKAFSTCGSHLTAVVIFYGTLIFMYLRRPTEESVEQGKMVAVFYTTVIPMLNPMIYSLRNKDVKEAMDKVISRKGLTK
Summary of the method: (§1)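 Each entry records the cell line, G-protein, co-transfected protein and tags used. Methods varied with the source, often transient luciferase assays in mammalian cell lines. A receptor–molecule pair is called responsive (active) if the original authors judged its signal statistically different from baseline and non-responsive (inactive) otherwise.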

UniProt A2AVB0 = target: T2, UniProt A2AVB0
T2 sequence (whole entry): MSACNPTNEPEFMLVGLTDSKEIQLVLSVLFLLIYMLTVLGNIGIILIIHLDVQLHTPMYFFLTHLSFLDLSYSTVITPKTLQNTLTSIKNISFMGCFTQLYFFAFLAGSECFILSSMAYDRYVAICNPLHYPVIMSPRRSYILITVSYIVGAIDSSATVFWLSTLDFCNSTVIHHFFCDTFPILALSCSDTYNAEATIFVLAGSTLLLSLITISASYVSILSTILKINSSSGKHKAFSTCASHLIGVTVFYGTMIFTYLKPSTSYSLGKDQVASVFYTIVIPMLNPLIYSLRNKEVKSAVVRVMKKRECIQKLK
Summary of the method: as §1

UniProt E9PVX1 = target: T3, UniProt E9PVX1
T3 sequence (whole entry): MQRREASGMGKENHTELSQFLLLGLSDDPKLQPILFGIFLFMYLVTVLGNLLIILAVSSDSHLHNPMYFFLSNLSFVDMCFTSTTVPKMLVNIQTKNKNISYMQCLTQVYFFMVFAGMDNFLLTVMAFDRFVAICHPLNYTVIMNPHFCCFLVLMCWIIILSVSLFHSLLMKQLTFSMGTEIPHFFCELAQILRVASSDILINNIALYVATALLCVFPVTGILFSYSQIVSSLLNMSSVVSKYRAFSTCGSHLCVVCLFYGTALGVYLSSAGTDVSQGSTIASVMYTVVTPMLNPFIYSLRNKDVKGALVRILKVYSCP
Summary of the method: as §1

UniProt E9PZ66 = target: T4, UniProt E9PZ66
T4 sequence (whole entry): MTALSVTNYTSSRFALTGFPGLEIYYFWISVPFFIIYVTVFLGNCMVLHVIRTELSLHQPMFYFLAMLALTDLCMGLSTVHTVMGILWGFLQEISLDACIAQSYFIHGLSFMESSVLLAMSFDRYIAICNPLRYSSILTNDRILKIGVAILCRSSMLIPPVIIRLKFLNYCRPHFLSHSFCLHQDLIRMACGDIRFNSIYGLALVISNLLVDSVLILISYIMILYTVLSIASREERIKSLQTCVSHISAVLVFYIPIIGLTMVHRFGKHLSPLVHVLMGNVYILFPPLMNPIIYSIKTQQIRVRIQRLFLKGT
Summary of the method: as §1

UniProt E9Q4X7 = target: T5, UniProt E9Q4X7
T5 sequence (whole entry): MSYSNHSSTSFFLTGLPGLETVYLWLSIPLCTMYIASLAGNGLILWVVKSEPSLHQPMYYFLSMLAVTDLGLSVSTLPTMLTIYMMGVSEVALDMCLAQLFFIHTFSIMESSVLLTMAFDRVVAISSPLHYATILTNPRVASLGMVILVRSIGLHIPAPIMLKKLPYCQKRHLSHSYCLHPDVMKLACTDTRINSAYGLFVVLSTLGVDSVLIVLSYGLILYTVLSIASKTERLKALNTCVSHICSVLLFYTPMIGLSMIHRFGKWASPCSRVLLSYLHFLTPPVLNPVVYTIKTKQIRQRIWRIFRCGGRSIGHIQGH
Summary of the method: as §1

UniProt E9Q546 = target: T6, UniProt E9Q546
T6 sequence (whole entry): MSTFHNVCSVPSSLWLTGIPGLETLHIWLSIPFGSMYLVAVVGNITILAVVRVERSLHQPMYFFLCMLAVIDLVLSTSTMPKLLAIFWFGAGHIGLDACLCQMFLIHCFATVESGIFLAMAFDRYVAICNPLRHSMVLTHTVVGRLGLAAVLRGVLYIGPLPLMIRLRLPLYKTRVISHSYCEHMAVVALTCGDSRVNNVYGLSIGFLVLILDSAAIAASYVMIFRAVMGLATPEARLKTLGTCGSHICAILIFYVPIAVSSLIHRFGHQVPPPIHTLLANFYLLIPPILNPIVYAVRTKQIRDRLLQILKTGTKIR
Summary of the method: as §1

UniProt E9Q6Z7 = target: T7, UniProt E9Q6Z7
T7 sequence (whole entry): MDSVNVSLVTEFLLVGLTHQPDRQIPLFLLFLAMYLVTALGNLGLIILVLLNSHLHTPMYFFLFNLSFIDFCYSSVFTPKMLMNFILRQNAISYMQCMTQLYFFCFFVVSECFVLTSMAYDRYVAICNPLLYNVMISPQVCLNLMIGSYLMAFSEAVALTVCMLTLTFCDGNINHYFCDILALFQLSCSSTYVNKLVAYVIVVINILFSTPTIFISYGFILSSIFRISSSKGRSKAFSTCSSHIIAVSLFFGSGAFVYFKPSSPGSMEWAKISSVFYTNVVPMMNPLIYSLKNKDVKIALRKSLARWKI
Summary of the method: as §1

UniProt A2AVB5 = target: T8, UniProt A2AVB5
T8 sequence (whole entry): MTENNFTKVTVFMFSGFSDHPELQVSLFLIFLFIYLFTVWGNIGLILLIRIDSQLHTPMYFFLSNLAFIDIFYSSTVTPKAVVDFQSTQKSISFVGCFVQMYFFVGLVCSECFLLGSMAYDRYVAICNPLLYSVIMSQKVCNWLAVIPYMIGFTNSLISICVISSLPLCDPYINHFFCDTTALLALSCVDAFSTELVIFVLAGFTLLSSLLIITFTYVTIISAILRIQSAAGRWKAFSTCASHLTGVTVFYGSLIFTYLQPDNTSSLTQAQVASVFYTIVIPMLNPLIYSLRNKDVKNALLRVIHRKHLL
Summary of the method: as §1

UniProt B2RVX8 = target: T9, UniProt B2RVX8
T9 sequence (whole entry): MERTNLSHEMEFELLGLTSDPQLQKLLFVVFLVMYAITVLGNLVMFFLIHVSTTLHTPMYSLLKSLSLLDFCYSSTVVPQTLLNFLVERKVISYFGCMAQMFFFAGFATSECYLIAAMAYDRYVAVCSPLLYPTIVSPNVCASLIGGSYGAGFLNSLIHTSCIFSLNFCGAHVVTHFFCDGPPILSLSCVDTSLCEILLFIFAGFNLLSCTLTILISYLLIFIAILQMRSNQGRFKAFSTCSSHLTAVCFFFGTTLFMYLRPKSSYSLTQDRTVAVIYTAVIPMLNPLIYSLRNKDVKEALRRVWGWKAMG
Summary of the method: as §1

UniProt K7N609 = target: T10, UniProt K7N609
T10 sequence (whole entry): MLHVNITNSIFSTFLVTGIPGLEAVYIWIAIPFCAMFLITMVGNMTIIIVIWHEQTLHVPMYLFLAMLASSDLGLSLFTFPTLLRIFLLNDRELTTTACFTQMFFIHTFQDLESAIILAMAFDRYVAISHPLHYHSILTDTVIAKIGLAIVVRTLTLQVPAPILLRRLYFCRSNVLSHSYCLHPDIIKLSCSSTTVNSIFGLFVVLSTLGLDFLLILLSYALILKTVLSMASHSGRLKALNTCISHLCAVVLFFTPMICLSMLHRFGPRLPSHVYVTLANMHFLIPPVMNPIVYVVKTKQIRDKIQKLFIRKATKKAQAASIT
Summary of the method: as §1

Measured: odorant receptor agonist call

CC(C)=C1CCC(C)CC1=O (stereo unspecified)
not listed: UniProt A2AVB5 | UniProt B2RVX8 | UniProt K7N609
inactive: all other assays above

CCc1ccc(O)cc1
not listed: UniProt A2AVB5 | UniProt B2RVX8 | UniProt K7N609
inactive: all other assays above

C1CCOCC1
not listed: UniProt A2AVB5 | UniProt B2RVX8 | UniProt K7N609
inactive: all other assays above

CC12CCC(CC1=O)C2(C)C (stereo unspecified)
inactive: all assays above
